Compound activity: PubChem, The Scripps Research Institute Molecular Screening Center
CHRM4 PAM: positive allosteric modulators of human muscarinic M4 receptor; P08173; CHO-K1 hM4/Gqi5, Fluo-8 calcium fluorescence, ACh EC20; 0% = ACh EC20, 100% = maximal ACh; activation, % at 3 µM; hit rate 0.4% among 360,000;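 active means activation above its plate's cutoff, the mean activation of sample wells plus 3 SD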
M5 antag: blocks acetylcholine activation of human M5 receptor. CHO-hM5 cells, Fluo-8 calcium fluorescence, ACh EC80. inhibition, % at 3 µM. hit rate 0.59% among 360,000. AID 624040;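 active means inhibition above a per-plate cutoff, the mean of that plate's test compounds plus 3 SD, cut at about 27% in these data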
Target sequence (P08912 whole entry, looked up): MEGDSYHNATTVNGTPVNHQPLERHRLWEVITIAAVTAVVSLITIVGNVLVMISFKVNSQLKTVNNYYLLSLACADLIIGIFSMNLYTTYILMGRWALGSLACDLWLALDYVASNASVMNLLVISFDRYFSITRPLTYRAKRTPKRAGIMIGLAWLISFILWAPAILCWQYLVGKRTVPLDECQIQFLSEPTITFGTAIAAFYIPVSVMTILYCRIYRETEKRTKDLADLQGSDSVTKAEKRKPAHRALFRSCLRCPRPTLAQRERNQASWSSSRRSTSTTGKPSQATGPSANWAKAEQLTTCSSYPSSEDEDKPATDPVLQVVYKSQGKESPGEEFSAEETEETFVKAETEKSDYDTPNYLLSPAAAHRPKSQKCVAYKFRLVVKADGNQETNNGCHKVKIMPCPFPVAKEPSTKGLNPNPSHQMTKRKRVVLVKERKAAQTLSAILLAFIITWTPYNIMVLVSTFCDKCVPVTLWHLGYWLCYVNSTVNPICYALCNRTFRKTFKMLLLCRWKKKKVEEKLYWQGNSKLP
CHRM4 agonist: CHRM4 agonism in calcium assay. P08173. CHO-K1 hM4/Gqi5, Fluo-8 calcium fluorescence; vehicle 0%, full acetylcholine response 100%. activation, % at 3 µM. hit rate 0.14% among 360,000;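 active means activation above the run mean over all test wells plus 3 SD, cut at about 32% in these data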;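 further: peak over basal fluorescence ratio per well then scaled between controls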
M5 ag: agonists of human muscarinic M5 receptor (CHRM5) | CHO-K1 hM5 cells, Fluo-8 calcium fluorescence; 0% DMSO wells, 100% maximal acetylcholine response | activation, % at 3 µM | P08912 | hit rate 0.19% among 360,000;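 active means activation above the run's mean over test compounds plus 3 SD, cut at about 23% in these data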;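 further: signal is peak over basal fluorescence ratio across the kinetic read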
M5 PAM: positive allosteric modulators of human muscarinic M5 receptor; P08912; CHO-K1 hM5, Fluo-8 calcium, ACh EC20 PAM; 0% = ACh EC20, 100% = ACh EC100; activation, % at 3 µM; hit rate 0.3% among 360,000;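 active means activation above the run cutoff, the mean activation of all test compounds plus 3 SD, cut at about 18% in these data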
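System: CHO-K1 hM5 cells. Reagent: acetylcholine, EC20 level. Compound dosing: single dose, 3 µM nominal final test concentration. Timing: Post-acetylcholine fluorescence recording 140 s. Detection: Fluo-8 calcium fluorescence. Read-out: % activation, ACh-normalized. Benchmarks: ACh EC20 and EC100 wells. Repeats: singlicate, one well per test compound.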
CHRM4 antagonist: blocks acetylcholine activation of human M4 receptor; P08173; CHO-hM4 cells, ACh EC80, Fluo-8 calcium fluorescence; inhibition, % at 3 µM; hit rate 0.73% among 360,000;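 active means inhibition above its plate's cutoff, the mean inhibition of sample wells plus 3 SD, cut at about 27% in these data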
Each line names hits and unclear results; the compound was inactive in the other large screens. Sampled rows, rich in hits. Any-hit rate of the full collection: about 1.9%.

CCOC(=O)N1CCN(C(=O)c2ccc(CS(=O)(=O)c3ccccc3OC)o2)CC1	none
Cc1ccc(NC(=O)C(C)OC(=O)CCN=C2NS(=O)(=O)c3ccccc32)cc1 (stereo unspecified)	none
CC(C)C[C@@H](CO)N(Cc1ccccc1)S(=O)(=O)N(Cc1ccccc1)[C@H](CO)CC(C)C	CHRM4 antagonist 39
O=C(C(=O)N(C1CCCCC1)C1CCCCC1)c1ccccc1	none
O=C(COC(=O)C1CCCC1)NCc1ccc(Cl)cc1	none
COc1ccc(CNC(=O)C(c2ccc(C)cc2)N(Cc2cccs2)C(=O)c2ccc3c(c2)OCCO3)cc1 (stereo unspecified)	CHRM4 antagonist 31.7
Cc1c(NS(=O)(=O)c2cccc(C(=O)N3CCC(C(N)=O)CC3)c2)c(=O)n(-c2ccccc2)n1C	CHRM4 PAM 32
COCCCN(C(C)=O)c1nc(-c2ccccc2)cs1	CHRM4 PAM 44.3
CC(C)C[C@@H]1O[C@H](CCc2ccccc2)Cc2[nH][nH]c(=O)c21	none
CCC[C@@H](CN1CCC[C@H]1CN1C(N)=NC[C@@H]1Cc1ccccc1)N1C[C@@H](Cc2ccccc2)N(CCCC2CCCC2)C1=N	none
CCC(C)c1ccccc1N1CC(C(=O)Nc2cccc(S(=O)(=O)N3CCOCC3)c2)CC1=O (stereo unspecified)	none
CC(=O)Nc1ccc(CN2CCN(C3CCCC3)C(CCO)C2)cc1 (stereo unspecified)	CHRM4 antagonist 35
COc1ccccc1CNC(=O)C1Cc2cc(S(=O)(=O)N3CCCC3)ccc2N1C(C)=O (stereo unspecified)	none
Cc1ccc(S(=O)(=O)N(C)C)cc1NC(=O)C(C)N(C)Cc1sccc1C (stereo unspecified)	M5 antag 30
Cc1ccc(NC(=O)C2CCCN(S(=O)(=O)c3cccc4nonc34)C2)cc1 (stereo unspecified)	M5 antag 29
CCCCN1C(=O)N(c2ccc(Cl)cc2)C(C)(O)CC1(C)C (stereo unspecified)	none
O=C(NC(=S)N1CCCCC1c1cccnc1)c1ccc(F)cc1 (stereo unspecified)	none
N#CC(C#N)=C(Nc1ccc(F)cc1)SCc1cccc(Br)c1	M5 antag 31.9
C=CCOc1cccc(C2C(C(=O)c3cc4ccccc4o3)=C(O)C(=O)N2c2cc(C)on2)c1 (stereo unspecified)	none
CC1(C(=O)Nc2ccc3c(c2)OCCO3)CN(S(C)(=O)=O)CC(=O)N1CCc1ccc(O)cc1 (stereo unspecified)	none
CN1C(=O)/C(=C\c2ccc(N(C)C)cc2)OC1=S	M5 ag 96
CC1(C(=O)NS(=O)(=O)C2CC2)CCN(C(=O)c2ccccc2OC(F)(F)F)C1 (stereo unspecified)	none
Cc1ccccc1NC1=NS(=O)(=O)c2ccccc21	none
C/C(CC1CC(C)(C)OC1=O)=N\NC(N)=S (stereo unspecified)	none
CC(C)CNC(=O)C1(C)CCCN1C(=O)c1csnn1 (stereo unspecified)	none
COc1ccc2c(c1)C=C(CN1CCN(C3CCCC3)C(CCO)C1)CO2 (stereo unspecified)	CHRM4 antagonist 73
CC[C@]12c3[nH]c4ccccc4c3CCN1C(=O)C(CC(=O)NCC13CC4CC(CC(C4)C1)C3)C[C@@H]2C(=O)N1CCN(C(=O)c2ccco2)CC1 (stereo partly specified)	CHRM4 antagonist 33
COc1ccc(NC(=O)C2CCC(C)(C(=O)O)C2(C)C)cc1 (stereo unspecified)	CHRM4 antagonist 27.6
Cc1cc(NC(=O)CN(C)CC(=O)Nc2ccc(Cl)c(C(F)(F)F)c2)no1	CHRM4 PAM 23
COc1ccc(C(=O)OCC(=O)N(C)C2CCS(=O)(=O)C2)cc1Br (stereo unspecified)	none
O=S1(=O)CC(O)C(Nc2ccc(Cl)cc2)C1 (stereo unspecified)	none
COCCNC(=O)C1CCCN(Cc2ccccc2)CC1 (stereo unspecified)	none
Cc1sc(NC(=S)NC(=O)c2ccco2)c(C(N)=O)c1C	M5 antag 31
CC(C)CCNC(=O)c1cc2c(=O)[nH]c3ccccc3c2s1	CHRM4 PAM 26.2
O=C(Nc1ccccc1C(=O)O)c1cc(S(=O)(=O)Nc2ccccc2)ccc1Cl	CHRM4 PAM 15.7
O=[N+]([O-])/C=C\c1ccc(N2CCCC2)c(F)c1	M5 antag 78, CHRM4 agonist 41, M5 ag 64, CHRM4 antagonist 34
COc1ccc(-c2cc(C(=O)OCC(=O)c3cccc([N+](=O)[O-])c3)c3cc(C)ccc3n2)cc1	CHRM4 PAM 23.0
Cc1ccc(S(=O)(=O)CCc2ccncc2)cc1	none
OCCN1CCN(C2Cc3cc(Cl)ccc3Sc3ccc(Cl)cc32)CC1 (stereo unspecified) (tested in a mixture with another compound)	none
O=C(NCCOc1ccccc1)c1cc(C(=O)NCCOc2ccccc2)cc([N+](=O)[O-])c1	M5 antag 27
CCOc1cc(-c2nccc3cc(OC)c(OC)cc23)cc(OCC)c1OCC	none
Cc1ccc(NC(=O)C2(C)CCN2C(=O)Cc2ccccc2Cl)cc1C (stereo unspecified)	none
Cc1cc(C)n(CCCNC(=O)c2ccc3c(c2)NC(=O)CS3)n1	M5 PAM 25.0
O=C(NN=Cc1c(O)ccc2ccccc12)c1ccncc1	M5 ag 46.0
Cc1cc(C)c(N(CC(=O)NCc2ccccc2)C(=O)c2csnn2)c(C)c1	M5 PAM 23
CCCOC(=O)C1[C@H]2C(=O)N(C(C)c3ccc(OC)cc3)C[C@]23C=C[C@H]1O3 (stereo partly specified)	none
CCOc1cc(C2NC(=O)NC(C)=C2C(=O)OCC2CCCCC2)ccc1O (stereo unspecified)	M5 antag 29
CCOC(=O)c1ccc(NC(=O)c2ncn3c2C(=O)NC[C@H]3C)cc1	none
O=C(OCC(=O)c1c[nH]c2ccccc12)c1cccc([N+](=O)[O-])c1	none
CCCOc1ccc(C(=O)NCCCn2ccnc2)cc1	none
CCOC(=O)C1CCN(Cc2cc(Cl)c3ccccc3c2O)CC1	CHRM4 antagonist 29
COCC(=O)N(Cc1cc2cc(C)ccc2[nH]c1=O)c1ccccc1	CHRM4 PAM 23.2
Cc1cccc(C)c1-n1nnnc1C(c1cccs1)N1CCN(C/C=C/c2ccccc2)CC1 (stereo unspecified)	M5 antag 29
CC(C)NC(=O)CN1CCN(C(=O)c2ccc3oc(CCCc4ccccc4)nc3c2)CC1	CHRM4 PAM 23
O=C(Nc1ccc(F)cc1)Nc1ccccc1F	none
COC(=O)C=C1CCC2C3CC(F)C4(O)CC(=O)CCC4(C)C3C(=O)CC12C (stereo unspecified)	none
O=S(=O)(c1ccc(N2CCN(CCO)CC2)nc1)N1CCOCC1	none
CCN1C(=O)C(=O)N(CC(=O)N2CCN(c3ccccc3)CC2)C1=O	none
Cc1ccc(N(Cc2cc(=O)[nH]c3ccccc23)C(=O)C(C)C)c(C)c1	CHRM4 antagonist 46.0
